Assay results: ChEMBL document CHEMBL4368909, “Identification of Dihydrofuro[3,4- d]pyrimidine Derivatives as Novel HIV-1 Non-Nucleoside Reverse Transcriptase Inhibitors with Promising Antiviral Activities and Desirable Physicochemical Properties” (J Med Chem, 2019)
pEC50, pIC50: −log10 of the molar value.

Assays:
[1] = Selectivity ratio of CC50 for human TZM-bl cells to EC50 for HIV1 NL4-3 infected in human TZM-bl cells; assay type: toxicity, cell-based; conditions: read-out: Ratio CC50/EC50
Outline: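 The selectivity index is CC50/EC50 in TZM-bl cells against NL4-3. […] The highest concentration tested was 125 ng/mL.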

[2] = tested on: Human immunodeficiency virus 1; experiment: Antiviral activity against HIV1 NL4-3 infected in human TZM-bl cells after 2 days by luciferase-bright glo assay; assay type: functional, organism-based; conditions: Human immunodeficiency virus 1, NL4-3, TZM-bl, 48 h
[3] = tested on: TZM; experiment: Cytotoxicity against human TZM-bl cells after 4 days by XTT assay; assay type: cell-based; conditions: 96 h
[4] = tested on: Human immunodeficiency virus 1; experiment: Antiviral activity against HIV1 RES056 infected in human MT4 cells assessed as reduction in virus-induced cytopathic effect after 5 days by MTT assay; assay type: functional, organism-based; conditions: Human immunodeficiency virus 1, RES056, MT4, 120 h
[5] = target: Human immunodeficiency virus type 1 reverse transcriptase (Human immunodeficiency virus 1, UniProt Q72547); experiment: Inhibition of recombinant HIV1 reverse transcriptase using (DIG)-dUTP and biotin-labeled dNTPs as substrate after 1 hr by ELISA
[6] = tested on: MT4; experiment: Cytotoxicity against human MT4 cells after 5 days by MTT assay; assay type: cell-based; conditions: mt4, 120 h
[7] = tested on: Human immunodeficiency virus 2; experiment: Antiviral activity against HIV2 ROD infected in human MT4 cells assessed as reduction in virus-induced cytopathic effect after 5 days by MTT assay; conditions: Human immunodeficiency virus 2, ISOLATE ROD, MT4, 120 h
[8] = tested on: Human immunodeficiency virus 1; experiment: Antiviral activity against wild type HIV1 3B infected in human MT4 cells assessed as reduction in virus-induced cytopathic effect after 5 days by MTT assay; assay type: functional, organism-based; conditions: Human immunodeficiency virus 1, 3B, MT4, 120 h
[9] = Selectivity ratio of CC50 for human MT4 cells to EC50 for HIV1 RES056 infected in human MT4 cells; assay type: toxicity, cell-based; conditions: read-out: Ratio CC50/EC50
[10] = Selectivity ratio of CC50 for human MT4 cells to EC50 for HIV1 3B infected in human MT4 cells; assay type: toxicity, cell-based; conditions: read-out: Ratio CC50/EC50

Cc1cc(C#N)cc(C)c1Oc1nc(N[C@@H]2CCN(Cc3ccncc3)C2)nc2ccsc12
selectivity ratio [1]: 17 | pEC50 [2]: 7.80 | CC50 [3]: > 273 nM

Cc1cc(C#N)cc(C)c1Oc1nc(N[C@@H]2CCN(Cc3ccc(C(N)=O)cc3)C2)nc2ccsc12
selectivity ratio [1]: 24 | pEC50 [2]: 7.98

Cc1cc(C#N)cc(C)c1Oc1nc(NC2CC3CCC(C2)N3Cc2ccncc2)nc2ccsc12 (stereo not drawn)
selectivity ratio [1]: 1 | pEC50 [2]: < 6.60 | CC50 [3]: > 251 nM

Cc1cc(C#N)cc(C)c1Oc1nc(NC2CCN(Cc3ccc(NS(C)(=O)=O)cc3)CC2)nc2c1CSC2
pEC50 [4]: 5.28 | pIC50 [5]: 6.85 | CC50 [6]: > 257000 nM | pEC50 [7]: < 3.59 | pEC50 [8]: 7.95

Cc1cc(C#N)cc(C)c1Oc1nc(NC2CC3CCC(C2)N3Cc2cccc(C(N)=O)c2)nc2ccsc12 (stereo not drawn)
selectivity ratio [1]: 1 | pEC50 [2]: < 6.63 | CC50 [3]: > 232 nM

Cc1cc(C#N)cc(C)c1Oc1nc(NC2CCCN(Cc3ccc(S(N)(=O)=O)cc3)CC2)nc2ccsc12 (stereo not drawn)
pEC50 [2]: 8.66 | CC50 [3]: > 222 nM

Cc1cc(C#N)cc(C)c1Oc1nc(NC2CCN(Cc3ccc(S(C)(=O)=O)cc3)CC2)nc2c1SCCC2
pEC50 [4]: 7.01 | CC50 [6]: ≥ 3400 nM | pEC50 [7]: < 5.47 | pEC50 [8]: 8.41

Cc1cc(C#N)cc(C)c1Oc1nc(NC2CCN(Cc3ccc(S(N)(=O)=O)cc3)CC2)nc2c1CCCC2
pEC50 [4]: 6.18 | pIC50 [5]: 7.08 | CC50 [6]: > 228000 nM | pEC50 [7]: < 3.64 | pEC50 [8]: 8.22

Cc1cc(C#N)cc(C)c1Oc1nc(N[C@H]2CCN(Cc3ccc(S(N)(=O)=O)cc3)C2)nc2ccsc12
selectivity ratio [1]: 2.2 | pEC50 [2]: 6.98

Cc1cc(C#N)cc(C)c1Oc1nc(NC2CCN(Cc3ccc([N+](=O)[O-])cc3)CC2)nc2c1SCCC2
pEC50 [4]: 6.22 | selectivity ratio [9]: 6.6 | CC50 [6]: 4000 nM | pEC50 [7]: < 5.40 | pEC50 [8]: 8.07 | selectivity ratio [10]: 465

Cc1cc(C#N)cc(C)c1Oc1nc(NC2CN(Cc3cccc(C(N)=O)c3)C2)nc2ccsc12
selectivity ratio [1]: 29 | pEC50 [2]: 8.05 | CC50 [3]: > 257 nM

Cc1cc(C#N)cc(C)c1Oc1nc(NC2CCCN(Cc3ccc(C(N)=O)cc3)CC2)nc2ccsc12 (stereo not drawn)
selectivity ratio [1]: 1 | pEC50 [2]: < 6.63 | CC50 [3]: > 237 nM

Cc1cc(C#N)cc(C)c1Oc1nc(N[C@@H]2CCN(Cc3ccc(S(N)(=O)=O)cc3)C2)nc2ccsc12
selectivity ratio [1]: 26 | pEC50 [2]: 8.06 | CC50 [3]: > 233 nM

Cc1cc(C#N)cc(C)c1Oc1nc(NC2CCN(Cc3ccc(C(N)=O)cc3)CC2)nc2c1CCC2
pEC50 [4]: 6.76 | pIC50 [5]: 7.14 | pEC50 [7]: 3.86 | pEC50 [8]: 8.21

Cc1cc(C#N)cc(C)c1Oc1nc(N[C@@H]2CCN(Cc3ccc(S(C)(=O)=O)cc3)C2)nc2ccsc12
selectivity ratio [1]: 16 | pEC50 [2]: 7.86

Cc1cc(C#N)cc(C)c1Oc1nc(NC2CC3CCC(C2)N3Cc2ccc(S(C)(=O)=O)cc2)nc2ccsc12 (stereo not drawn)
selectivity ratio [1]: 1 | pEC50 [2]: < 6.66 | CC50 [3]: > 217 nM

Cc1cc(C#N)cc(C)c1Oc1nc(N[C@H]2CCN(Cc3cccc(C(N)=O)c3)C2)nc2ccsc12
selectivity ratio [1]: 1 | pEC50 [2]: < 6.60 | CC50 [3]: > 250 nM

Cc1cc(C#N)cc(C)c1Oc1nc(NC2CCN(Cc3ccc(N)cc3)CC2)nc2c1CSC2
pEC50 [4]: 6.15 | pIC50 [5]: 6.94 | CC50 [6]: > 257000 nM | pEC50 [7]: 3.97 | pEC50 [8]: 8.08

Cc1cc(C#N)cc(C)c1Oc1nc(NC2CCCN(Cc3ccncc3)CC2)nc2ccsc12 (stereo not drawn)
selectivity ratio [1]: 8 | pEC50 [2]: 7.50 | CC50 [3]: > 257 nM

Cc1cc(C#N)cc(C)c1Oc1nc(NC2CC3CCC(C2)N3Cc2ccc(S(N)(=O)=O)cc2)nc2ccsc12 (stereo not drawn)
selectivity ratio [1]: 1 | pEC50 [2]: < 6.66 | CC50 [3]: > 217 nM

Cc1cc(C#N)cc(C)c1Oc1nc(NC2CCN(Cc3ccc(C(N)=O)cc3)CC2)nc2c1CCCC2
pEC50 [4]: 6.54 | pIC50 [5]: 7.29 | CC50 [6]: > 233000 nM | pEC50 [7]: < 3.63 | pEC50 [8]: 8.22

Cc1cc(C#N)cc(C)c1Oc1nc(N[C@H]2CCN(Cc3ccc(C(N)=O)cc3)C2)nc2ccsc12
selectivity ratio [1]: 4.5 | pEC50 [2]: 7.25 | CC50 [3]: > 250 nM

Cc1cc(C#N)cc(C)c1Oc1nc(N[C@H]2CCN(Cc3ccncc3)C2)nc2ccsc12
selectivity ratio [1]: 16 | pEC50 [2]: 7.78

Cc1cc(C#N)cc(C)c1Oc1nc(NC2CCN(Cc3cccc(C(N)=O)c3)CC2)nc2c1SCC2
pEC50 [4]: 6.20 | pIC50 [5]: 7.03 | pEC50 [7]: < 3.65 | pEC50 [8]: 7.56

Cc1cc(C#N)cc(C)c1Oc1nc(NC2CN(Cc3ccc(C(N)=O)cc3)C2)nc2ccsc12
selectivity ratio [1]: 54 | pEC50 [2]: 8.32 | CC50 [3]: > 257 nM

Cc1cc(C#N)cc(C)c1Oc1nc(NC2CCN(Cc3ccc(C(N)=O)cc3)CC2)nc2c1SCCC2
pEC50 [4]: 7.03 | CC50 [6]: ≥ 44300 nM | pEC50 [7]: < 4.35 | pEC50 [8]: 8.52

Cc1cc(C#N)cc(C)c1Oc1nc(NC2CN(Cc3ccncc3)C2)nc2ccsc12
selectivity ratio [1]: 128 | pEC50 [2]: 8.66 | CC50 [3]: > 282 nM

Cc1cc(C#N)cc(C)c1Oc1nc(NC2CN(Cc3ccc(S(C)(=O)=O)cc3)C2)nc2ccsc12
selectivity ratio [1]: 1.1 | pEC50 [2]: 6.68 | CC50 [3]: > 240 nM

Cc1cc(C#N)cc(C)c1Oc1nc(N[C@@H]2CCN(Cc3cccc(C(N)=O)c3)C2)nc2ccsc12
selectivity ratio [1]: 6 | pEC50 [2]: 7.38

Cc1cc(C#N)cc(C)c1Oc1nc(NC2CCCN(Cc3ccc(S(C)(=O)=O)cc3)CC2)nc2ccsc12 (stereo not drawn)
selectivity ratio [1]: 22 | pEC50 [2]: 8.00 | CC50 [3]: > 222 nM

Cc1cc(C#N)cc(C)c1Oc1nc(NC2CCN(Cc3cccc(C(N)=O)c3)CC2)nc2c1COC2
pEC50 [4]: 5.99 | pIC50 [5]: 7.04 | pEC50 [7]: 3.68 | pEC50 [8]: 8.11

Cc1cc(C#N)cc(C)c1Oc1nc(NC2CCN(Cc3ccncc3)CC2)nc2c1CCC2
pEC50 [4]: 7.26 | pIC50 [5]: 7.14 | CC50 [6]: > 274000 nM | pEC50 [7]: 3.86 | pEC50 [8]: 8.74

Cc1cc(C#N)cc(C)c1Oc1nc(NC2CCN(Cc3ccncc3)CC2)nc2c1SCC2
pEC50 [4]: 7.34 | pIC50 [5]: 6.95 | pEC50 [7]: 4.80 | pEC50 [8]: 8.59

Cc1cc(C#N)cc(C)c1Oc1nc(N[C@H]2CCN(Cc3ccc(S(C)(=O)=O)cc3)C2)nc2ccsc12
selectivity ratio [1]: 4.6 | pEC50 [2]: 7.29 | CC50 [3]: > 234 nM

Cc1cc(C#N)cc(C)c1Oc1nc(NC2CN(Cc3ccc(S(N)(=O)=O)cc3)C2)nc2ccsc12
selectivity ratio [1]: 53 | pEC50 [2]: 8.34 | CC50 [3]: > 240 nM

Cc1cc(C#N)cc(C)c1Oc1nc(NC2CCN(Cc3ccc(S(C)(=O)=O)cc3)CC2)nc2c1CCCC2
pEC50 [4]: 7.18 | pIC50 [5]: 7.05 | CC50 [6]: > 266000 nM | pEC50 [7]: ≤ 3.79 | pEC50 [8]: 8.10

Cc1cc(C#N)cc(C)c1Oc1nc(NC2CCN(Cc3ccc([N+](=O)[O-])cc3)CC2)nc2c1COC2
pEC50 [4]: 6.29 | pIC50 [5]: 7.04 | pEC50 [7]: < 4.95 | pEC50 [8]: 8.13

Cc1cc(C#N)cc(C)c1Oc1nc(NC2CCCN(Cc3cccc(C(N)=O)c3)CC2)nc2ccsc12 (stereo not drawn)
selectivity ratio [1]: 23 | pEC50 [2]: 7.99 | CC50 [3]: > 237 nM

Cc1cc(C#N)cc(C)c1Oc1nc(NC2CC3CCC(C2)N3Cc2ccc(C(N)=O)cc2)nc2ccsc12 (stereo not drawn)
selectivity ratio [1]: 1 | pEC50 [2]: < 6.63 | CC50 [3]: > 232 nM
